# Source: PubChem
# CHRM4 agonist: human M4 muscarinic receptor agonists, primary screen, CHO-K1 cells, Fluo-8 calcium fluorescence; Muscarinic acetylcholine receptor M4 (Homo sapiens), P08173; CHO-K1 hM4/Gqi5; vehicle 0%, full acetylcholine response 100%; activation, % at 3 µM; 360,000 compounds, 0.14% hits; AID 624127, 2012;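 active means activation above the run mean over all test wells plus 3 SD, cut at about 32% in these data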;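 further: peak over basal fluorescence ratio per well then scaled between controls; 0% = DMSO wells and 100% = acetylcholine at EC100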
# Target sequence (P08173 whole entry, looked up): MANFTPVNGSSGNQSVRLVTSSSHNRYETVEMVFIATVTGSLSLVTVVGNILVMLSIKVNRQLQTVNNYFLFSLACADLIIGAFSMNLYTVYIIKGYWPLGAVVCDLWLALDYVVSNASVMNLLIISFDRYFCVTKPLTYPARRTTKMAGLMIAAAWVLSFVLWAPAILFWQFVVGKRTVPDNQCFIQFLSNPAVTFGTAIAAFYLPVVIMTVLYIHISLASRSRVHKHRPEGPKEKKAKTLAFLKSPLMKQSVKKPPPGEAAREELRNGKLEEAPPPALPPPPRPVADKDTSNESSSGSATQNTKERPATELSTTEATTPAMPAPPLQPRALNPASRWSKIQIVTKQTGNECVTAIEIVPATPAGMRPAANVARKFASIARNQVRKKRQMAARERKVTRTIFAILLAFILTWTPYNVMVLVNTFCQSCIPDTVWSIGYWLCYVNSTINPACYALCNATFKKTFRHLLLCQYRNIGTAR
# M4 PAM: human M4 muscarinic receptor positive allosteric modulators, primary screen, CHO-K1 cells, Fluo-8 calcium fluorescence. activation, % at 3 µM. CHO-K1 hM4/Gqi5, ACh EC20; 0% = ACh EC20, 100% = maximal ACh. 360,000 compounds, 0.4% hits. AID 624126, 2012;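 active means activation above its plate's cutoff, the mean activation of sample wells plus 3 SD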
# M5 ag: human M5 muscarinic receptor agonists, primary screen, CHO-K1 cells, Fluo-8 calcium fluorescence; Muscarinic acetylcholine receptor M5 (Homo sapiens), P08912; CHO-K1 hM5 cells; 0% DMSO wells, 100% maximal acetylcholine response; activation, % at 3 µM; 360,000 compounds, 0.19% hits;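 active means activation above the run's mean over test compounds plus 3 SD, cut at about 23% in these data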;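 further: signal is peak over basal fluorescence ratio across the kinetic read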
# CHRM5 antagonist: human M5 muscarinic receptor antagonists, primary screen, CHO cells, Fluo-8 calcium fluorescence; inhibition, % at 3 µM; CHO-hM5 cells, ACh EC80; 360,000 compounds, 0.59% hits; Muscarinic acetylcholine receptor M5 (Homo sapiens), P08912;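 active means inhibition above a per-plate cutoff, the mean of that plate's test compounds plus 3 SD, cut at about 27% in these data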;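 further: 0% = acetylcholine EC80 with DMSO and 100% = DMSO without agonist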
# CHRM4 antagonist: human M4 muscarinic receptor antagonists, primary screen, CHO cells, Fluo-8 calcium fluorescence | inhibition, % at 3 µM | CHO-hM4 cells, ACh EC80 | 360,000 compounds, 0.73% hits | Muscarinic acetylcholine receptor M4 (Homo sapiens), P08173;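 active means inhibition above its plate's cutoff, the mean inhibition of sample wells plus 3 SD, cut at about 27% in these data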;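 further: 0% = acetylcholine EC80 with DMSO and 100% = DMSO without agonist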
# CHRM5 PAM: human M5 muscarinic receptor positive allosteric modulators, primary screen, CHO-K1 cells, Fluo-8 calcium fluorescence; CHO-K1 hM5, ACh EC20 PAM; 0% = ACh EC20, 100% = ACh EC100; Muscarinic acetylcholine receptor M5 (Homo sapiens), P08912; activation, % at 3 µM; AID 624038, 2012; 360,000 compounds, 0.3% hits;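 active means activation above the run cutoff, the mean activation of all test compounds plus 3 SD, cut at about 18% in these data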
#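 Assay system – human M5 receptor in CHO-K1 cells · Read-out – % activation, ACh-normalized · Technique – Fluo-8 calcium fluorescence · Dosing – single-point, 3 µM nominal · Incubation – Fluo-8 loading 80 min at 37 °C plus 30 min room temperature · Repeats – singlicate, one well per test compound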
# The depositor's hits bear a star; ! = not confirmed by another sample. Shown are actives, neighbours in structure and some others; about 1.9% of the full set was active somewhere.
SMILES,CHRM4 agonist,M4 PAM,M5 ag,CHRM5 antagonist,CHRM4 antagonist,CHRM5 PAM
CCn1cnc2c1c(=O)[nH]c(=O)n2Cc1ccccc1,1,3,-2,-1,-13,3
COc1ccc(S(=O)(=O)N(C)CC(=O)Nc2ccccc2OC)cc1,2,1,-2,1,34*,0
Oc1ccc2c(c1)OCC1(O)Cc3cc(O)c(O)cc3C21 (stereo not given),52*,-17,8,6,6,-4
O=C(Nc1ccccc1)C1CCCN(C(=O)c2ccc(F)cc2)C1 (stereo not given),2,22*,1,1,-4,2
CCc1cc(C(=O)NCC(C)(C)N2CCOCC2)sc1C,0,3,-4,-2,-3,6
CN(CC1CCCN(CCc2ccccc2F)C1)C(=O)c1cc2ccccc2o1 (stereo not given),1,-12,-3,6,37*,-15
CCOC(=O)C(C(=O)Nc1ccccc1)C1CCCCC1 (stereo not given),3,-7,-7,21,3,-17
COc1cccc(Nc2nc(C(N)Cc3ccc(Cl)cc3)cs2)n1 (stereo not given),47*,1,49*,13,26,1
CC1(C(=O)NS(=O)(=O)c2ccc(C#N)cc2)CCN1C(=O)Cc1ccc(-c2ccccc2)cc1 (stereo not given),0,-3,0,-2,5,5
COc1ccc2c(C#CCCO)c(-c3ccc(S(C)(=O)=O)cc3)sc2c1,27,-13,-6,18,32*,-18
CNc1ncnc2c1ncn2[C@H]1CN(Cc2cccnc2)C[C@@H](CO)O1,0,2,3,6,-5,4
Cc1ccc(NS(=O)(=O)c2ccc(-n3cccn3)cc2)cc1F,12,-4,5,14,7,-5
O=C(CCCN1CCN(c2ccccc2)CC1)c1ccc(F)cc1,2,0,-3,-3,-19,0
CSc1ccc(Cn2c(C)c(C(=O)NCc3ccc4c(c3)OCO4)sc2=O)cc1,7,-5,1,3,-4,-12
COc1ccc(-c2cc(C(=O)N3CCN(c4ccccn4)CC3)c3ccccc3n2)cc1,16,-26,2,25,27*,-17
O=C(Nc1ccc([N+](=O)[O-])cc1)C(c1ccccc1)c1ccccc1,14,-9,1,21,-8,-15
Cc1ccc(Oc2ncccc2/C=N/OCc2ccc(Cl)cc2Cl)cc1,0,4,-1,-6,-4,2
Cc1ccc(C2CC(c3ccccc3)=NN2C(=S)Nc2ccccc2)o1 (stereo not given),7,-11,4,-2,39*,2
COCCCN(C(=S)NC(=O)c1ccc(C(C)(C)C)cc1)c1c(N)n(Cc2ccccc2)c(=O)[nH]c1=O,2,27*,-2,6,-2,-1
CCNC(=S)Nc1cccc(S(=O)(=O)Nc2ccccc2OC)c1,5,0,5,-5,-11,7
Cc1cc(NC(=O)c2csc([C@@H]3O[C@H](CO)[C@H](O)[C@H](O)[C@H]3O)n2)n(C)n1,0,-1,0,2,-3,-3
O=C(O)c1cc([N+](=O)[O-])c(Sc2nc3ccccc3[nH]2)c([N+](=O)[O-])c1,1,-2,-2,5,10,3
Cc1cc(C)nc(Nc2ncc(O)n2-c2ccccc2)n1,1,-7,0,2,9,1
C[C@H](CO)N1C[C@H](C)[C@@H](CN(C)Cc2ccc(O)cc2)OCc2cnnn2CCCC1=O,-1,7,-1,4,-2,2
Cn1cc(CN2CCCCC2C(=O)Nc2ccc(-n3cccn3)cc2)cn1 (stereo not given),0,0,-7,27*,1,-7
SMILES,CHRM4 agonist,M4 PAM,M5 ag,CHRM5 antagonist,CHRM4 antagonist,CHRM5 PAM
CCOC(=O)c1c(NC(=O)c2ccco2)sc2c1CCCCC2,-2,4,1,9,-1,-1
O=C(NCc1ccccc1)C(C1CC1)n1c(-c2cccs2)nc2ccccc21 (stereo not given),2,7,-2,4,1,0
S=C(SSC(=S)N1CCOCC1)N1CCOCC1,2,4,1,-8,-15,1
CC(=O)O[C@H]1C[C@@]2(C)[C@@H](C[C@@H](O)[C@H]3[C@@]4(C)CC[C@@H](O)[C@@H](C)[C@@H]4CC[C@@]32C)/C1=C(\CCC=C(C)C)C(=O)O,0,-16,-2,44*!,81*!,-19
CC(C)(C)c1nnc(N/N=C/c2cc(Br)ccc2O)n(N)c1=O,29,-31,9,20,34*,-22
Cn1nc(C(C)(C)C)c([N+](=O)[O-])c1C(=O)Nc1ccccc1,3,4,0,15,-5,-15
O=C1c2cccc3c(O)ccc(c23)C(=O)N1Cc1ccco1,99*,-20,26*,22,28*,-13
CCc1ccc(Cn2ncc3c(C(=O)O)cc(C)nc32)cc1,1,-16,0,10,34*,-4
CN1CCN(NC(=O)c2cc(Br)ccc2Cl)CC1,1,-2,-6,27*,1,-13
COc1cc(C(=O)C(=O)N2CCN(c3ccccc3)CC2)cc2ccccc12,5,4,0,-19,-18,18*
c1cnc2c(-c3ccc4nccn4c3)cccc2c1,9,-5,-2,-3,-3,-4
CN(C)c1ccc(-c2csc(C(O)c3cccc(Cl)c3)n2)cc1 (stereo not given),47*,-13,7,19,17,-21
CCOc1ccccc1NC(=O)C(OC(=O)c1ccc(O)cc1)c1ccccc1 (stereo not given),4,-6,-1,29*,7,-13
CCNS(=O)(=O)c1ccc(OCCNS(C)(=O)=O)cc1,1,8,0,3,0,-1
CC1=C(C(=O)N(C)C)CC(CC(=O)NC2CCCCC2)C(=O)N1Cc1ccc(F)cc1 (stereo not given),1,2,0,3,-1,-1
CCOc1ccccc1C(=O)NCC(=O)N(C)CC(=O)Nc1ccc(N2CCOCC2)cc1,1,-7,0,-8,5,-2
COC(=O)c1ccc(OCC2c3cc(OC)c(OC)cc3CCN2C(C)=O)cc1 (stereo not given),17,-18,0,16,13,-13
CC(=O)/C=C1\SC(CC(=O)O)C(=O)N1c1ccccc1 (stereo not given),1,22*,-1,-8,-12,12
